Data published in ChEMBL document CHEMBL1926658, “The design, synthesis and biological evaluations of C-6 or C-7 substituted 2-hydroxyisoquinoline-1,3-diones as inhibitors of hepatitis C virus” (Bioorg Med Chem, 2012).

Assays:
[1] = Cytotoxicity against human HuH7 cells infected with HCV1b assessed as cell viability at 10 uM after 3 days by MTS assay; type: cell-based, Huh-7; conditions: read-out: Activity
How it was run: (§1)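 Replicon cells (Huh-7/HCV1b-Rluc) seeded at 6 × 10³/well minus G418, then exposed next day to compound in DMSO for three days at 37 °C/5% CO₂. Viability read with MTS reagent (CellTiter 96 AQueous One) by absorbance at […]. CC₅₀ taken as concentration reducing proliferation by 50%, fitted from eight serial dilutions against vehicle-treated cells.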

Hepatitis C virus [2] = assay: Antiviral activity against HCV genotype 1b infected in human HuH7 cells assessed as reduction in luciferase activity at 10 uM after 3 days; type: functional, Hepacivirus hominis, Huh-7; set-up: scale not given: the % may be the effect or the level left
How it was run: (§2)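 Huh-7/HCV1b-Rluc genotype 1b replicon cells plated at 6 × 10³/well without G418; next day compound in DMSO added, 37 °C/5% CO₂ for 3 days. Live-cell renilla luciferase substrate (1:1000) added, luminescence read immediately. Triplicates, ≥2 independent runs. Single-point tests at 10 µM with ribavirin (10 µM) and 2'-C-methyl adenosine (500 nM) controls; EC₅₀ from eight serial dilutions versus vehicle.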

[3] = Therapeutic index, ratio of CC50 for human HuH7 cells infected with HCV1b to EC50 for HCV genotype 1b; type: cell-based, Huh-7; conditions: read-out: Ratio CC50/EC50
How it was run: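 Index computed as CC₅₀/EC₅₀, both values from 3-day assays in Huh-7/HCV1b-Rluc replicon cells: EC₅₀ from renilla luciferase signal, CC₅₀ from MTS absorbance at 450 nm, each fitted from eight serial dilutions against vehicle.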

[4] = Cytotoxicity against human HuH7 cells infected with HCV1b after 3 days by MTS assay; type: cell-based, Huh-7; how it was run: as §1
Hepatitis C virus [5] = assay: Antiviral activity against HCV genotype 1b infected in human HuH7 cells after 3 days by renilla luciferase reporter assay; type: functional, organism-based, Hepacivirus hominis; conditions: Huh-7, 72 h; how it was run: as §2
[6] = Inhibition of HCV NS5b RNA-dependent RNA polymerase; set-up: species or system Hepacivirus hominis
Hepatitis C virus [7] = assay: Inhibition of recombinant HCV genotype 1b NS5B polymerase activity after 3 hrs by scintillation proximity assay; set-up: species or system Hepatitis C virus subtype 1b
How it was run: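 Started with 450 nM oligo-U12 primer, 30 nM UTP, 75 nM poly(A) template and ³H-UTP; 3 h at room temperature, scintillation proximity read-out. Duplicates, ≥2 repeats; IC₅₀ from eight serial dilutions.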

O=C1Cc2cc(-c3cc4ccccc4o3)ccc2C(=O)N1O
viability at 72 h, 10 µM [1]: 46%
Activity (Hepatitis C virus [2]): 73%

NC(=O)c1ncn([C@@H]2O[C@H](CO)[C@@H](O)[C@H]2O)n1 [RIBAVIRIN]
selectivity ratio [3]: 2.3
CC50 at 72 h [4]: 32 µM
EC50 (Hepatitis C virus [5]): 14 µM

O=C1Cc2cc(-c3csc4ccccc34)ccc2C(=O)N1O
viability at 72 h, 10 µM [1]: 34%
Activity (Hepatitis C virus [2]): 95%

O=C1Cc2cc(-c3cccc4c3oc3ccccc34)ccc2C(=O)N1O
viability at 72 h, 10 µM [1]: 28%
Activity (Hepatitis C virus [2]): 98%

O=C1Cc2ccc(-c3ccc(F)c(F)c3)cc2C(=O)N1O
viability at 72 h, 10 µM [1]: 33%
Activity (Hepatitis C virus [2]): 100%

C[C@@]1(O)[C@H](O)[C@@H](CO)O[C@H]1n1cnc2c(N)ncnc21
selectivity ratio [3]: 270
CC50 at 72 h [4]: 55 µM

COc1cccc(-c2ccc3c(c2)C(=O)N(O)C(=O)C3)c1
viability at 72 h, 10 µM [1]: 37%
Activity (Hepatitis C virus [2]): 54%

CS(=O)(=O)c1ccc(-c2ccc3c(c2)CC(=O)N(O)C3=O)cc1
viability at 72 h, 10 µM [1]: 100%
Activity (Hepatitis C virus [2]): 3%

N#Cc1cc(COc2cccc(C(=O)/C=C(\O)C(=O)O)c2)c(Cl)cc1Cl
IC50 [6]: 0.045 µM
IC50 (Hepatitis C virus [7]): 0.015 µM

O=C1Cc2cc(-c3ccc4c(c3)OCO4)ccc2C(=O)N1O
viability at 72 h, 10 µM [1]: 79%
Activity (Hepatitis C virus [2]): 28%

O=C1Cc2ccc(I)cc2C(=O)N1O
viability at 72 h, 10 µM [1]: 86%
selectivity ratio [3]: 6.9
Activity (Hepatitis C virus [2]): 79%
CC50 at 72 h [4]: 27 µM
EC50 (Hepatitis C virus [5]): 3.9 µM
IC50 (Hepatitis C virus [7]): 15 µM

O=C1Cc2ccc(-c3ccco3)cc2C(=O)N1O
viability at 72 h, 10 µM [1]: 21%
Activity (Hepatitis C virus [2]): 51%
IC50 (Hepatitis C virus [7]): 18 µM

O=C1Cc2cc(-c3ccco3)ccc2C(=O)N1O
viability at 72 h, 10 µM [1]: 96%
selectivity ratio [3]: 6.8
Activity (Hepatitis C virus [2]): 89%
CC50 at 72 h [4]: 13 µM
EC50 (Hepatitis C virus [5]): 1.9 µM
IC50 (Hepatitis C virus [7]): 1.3 µM

O=C1Cc2cc(-c3ccoc3)ccc2C(=O)N1O
viability at 72 h, 10 µM [1]: 52%
Activity (Hepatitis C virus [2]): 100%
IC50 (Hepatitis C virus [7]): 11 µM

O=C1Cc2ccc(-c3ccc(F)c(Cl)c3)cc2C(=O)N1O
viability at 72 h, 10 µM [1]: 83%
Activity (Hepatitis C virus [2]): 30%
IC50 (Hepatitis C virus [7]): 7.1 µM

O=C1Cc2cc(-c3cccs3)ccc2C(=O)N1O
viability at 72 h, 10 µM [1]: 100%
selectivity ratio [3]: 11
Activity (Hepatitis C virus [2]): 93%
CC50 at 72 h [4]: 18 µM
EC50 (Hepatitis C virus [5]): 1.7 µM
IC50 (Hepatitis C virus [7]): 7.3 µM

O=C1Cc2ccc(-c3cc4ccccc4o3)cc2C(=O)N1O
viability at 72 h, 10 µM [1]: 33%
Activity (Hepatitis C virus [2]): 83%

O=C1Cc2cc(-c3cccc(-c4ccccc4)c3)ccc2C(=O)N1O
viability at 72 h, 10 µM [1]: 23%
Activity (Hepatitis C virus [2]): 95%

O=C1Cc2cc(-c3cccc4c3sc3ccccc34)ccc2C(=O)N1O
viability at 72 h, 10 µM [1]: 32%
Activity (Hepatitis C virus [2]): 95%

O=C1Cc2cc(-c3ccsc3)ccc2C(=O)N1O
viability at 72 h, 10 µM [1]: 100%
selectivity ratio [3]: 2.2
Activity (Hepatitis C virus [2]): 72%
CC50 at 72 h [4]: 98 µM
EC50 (Hepatitis C virus [5]): 44 µM
IC50 (Hepatitis C virus [7]): 9 µM

O=C1Cc2cc(-c3ccc(F)c(F)c3)ccc2C(=O)N1O
viability at 72 h, 10 µM [1]: 34%
Activity (Hepatitis C virus [2]): 78%

Cc1ccc(-c2ccc3c(c2)CC(=O)N(O)C3=O)o1
viability at 72 h, 10 µM [1]: 87%
selectivity ratio [3]: 2.6
Activity (Hepatitis C virus [2]): 76%
CC50 at 72 h [4]: 11 µM
EC50 (Hepatitis C virus [5]): 4.3 µM
IC50 (Hepatitis C virus [7]): 18 µM

O=C1Cc2ccc(-c3cccs3)cc2C(=O)N1O
viability at 72 h, 10 µM [1]: 21%
Activity (Hepatitis C virus [2]): 99%

O=C1Cc2cc(-c3ccc(C(F)(F)F)cc3)ccc2C(=O)N1O
viability at 72 h, 10 µM [1]: 29%
Activity (Hepatitis C virus [2]): 93%

O=C1Cc2cc(-c3ccc(F)cc3)ccc2C(=O)N1O
viability at 72 h, 10 µM [1]: 90%
selectivity ratio [3]: 1.2
Activity (Hepatitis C virus [2]): 73%
CC50 at 72 h [4]: 11 µM
EC50 (Hepatitis C virus [5]): 9.6 µM
IC50 (Hepatitis C virus [7]): 20 µM
